Data on 13 molecules can be found in ChEMBL document CHEMBL3763015 (Bioorg Med Chem, 2016).

Data set [1] concerns the target Cathepsin B (Bos taurus) (UniProt P07688). In words: Inhibition of bovine spleen cathepsin B using Z-Arg-Arg-MCA as substrate at 1 mM incubated for 10 mins. A digest of the protocol:
(§1)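 10 mU enzyme preincubated 10 min at 40 °C in 50 mM MES pH 6.0 with 2 mM DTT and 0.1% Brij-35. Z-Arg-Arg-MCA and inhibitor in DMSO were then added and incubated 10 min at 40 °C. Reaction stopped with sodium monochloroacetate/acetate buffer, pH 4.3. Screening was at 1.0 mM inhibitor; IC50 runs used 1 nM to 1 mM.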

Data set [2] has as its system HeLa. In words: Cytotoxicity against human HeLa cells assessed as cell death at 200 uM by […]. The format is cell-based. A digest of the protocol:
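HeLa cells were grown in DMEM with 5% FBS and 1% penicillin–streptomycin. 100 μl of 5000 cells/ml was seeded and held 24 h at 37 °C, 5% CO2. Compound at 200 μM, with rotenone control, was added for 24 h. WST-8/1-methoxy PMS was added for 2 h, and absorbance read at 450 nm against 630 nm. Result reported as cell death ratio.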

In data set [3] the target is Cathepsin B (Bos taurus, UniProt P07688). Kind of data set: Inhibition of bovine spleen cathepsin B using Z-Arg-Arg-MCA as substrate incubated for 10 mins. A digest of the protocol:
as §1

The target of data set [4] is Cathepsin B (Bos taurus) (UniProt P07688). Kind of data set: Competitive inhibition of bovine spleen cathepsin B using Z-Arg-Arg-MCA as substrate incubated for 10 mins by Lineweaver-Burk plot.

Active and inactive are the calls of the source. The rule behind the calls is not given here. A value given as a limit tells only on which side of the number the result lay.

One may read the inhibition as how much of the control response was suppressed. In data set [1], `COc1cccc(/C=C/C(=O)N[C@H](COC(=O)c2ccccc2)C(=O)NC2CCCCC2)c1` yielded an inhibition of 44%.

Regarding `O=C(/C=C/c1ccccc1)N[C@@H](COC(=O)CCc1ccccc1)C(=O)NC1CCCCC1`, the inhibition in data set [1] worked out at 82%.

Take `O=C(/C=C/c1ccccc1)N[C@H](COC(=O)c1ccccc1)C(=O)NC1CCCCC1`: the inhibition result in data set [1] was “inactive”.

As to `O=C(/C=C/c1ccccc1)N[C@@H](COC(=O)c1ccccc1)C(=O)NC1CCCCC1`, in data set [2], the Activity is reported as below 20%. Also, the inhibition in data set [1] was found to be 34%.

In data set [1], `O=C(/C=C/c1ccc(OC(=O)c2ccccc2)cc1)N[C@H](COC(=O)c1ccccc1)C(=O)NC1CCCCC1` showed an inhibition of 19%.

Molecule `COc1ccc(/C=C/C(=O)N[C@@H](COC(=O)c2ccccc2)C(=O)NC2CCCCC2)cc1OC` registered an inhibition in data set [1] of 88%.

As a reminder, the IC50 is the midpoint of a concentration-inhibition curve. Higher therefore signals a need for much substance. On to `COc1ccccc1/C=C/C(=O)N[C@@H](COC(=O)c1ccccc1)C(=O)NC1CCCCC1`, for which, in data set [3], the midpoint of inhibition, the IC50, lay at 170 µM. Besides, the inhibition result in data set [4] is “Active”. This molecule also yielded an inhibition in data set [1] of 67%.

`COc1cc(/C=C/C(=O)N[C@H](COC(=O)c2ccccc2)C(=O)NC2CCCCC2)cc(OC)c1OC`: half-maximal inhibition in data set [3] (IC50) required 500 µM. In addition, in data set [1], the inhibition was 70%.

With `COc1cc(/C=C/C(=O)N[C@@H](COC(=O)c2ccccc2)C(=O)NC2CCCCC2)cc(OC)c1OC`, the Activity in data set [2] is given as below 20%. In data set [1], this molecule showed an inhibition of 21%.

For the molecule `O=C(/C=C/c1ccc(OC(=O)c2ccccc2)cc1)N[C@@H](COC(=O)c1ccccc1)C(=O)NC1CCCCC1`, the Activity in data set [2] was below 20%. Besides, in data set [1], the inhibition stood at 35%.

Regarding `COc1cc(/C=C/C(=O)N[C@@H](COC(=O)c2ccccc2)C(=O)NC2CCCCC2)cc(OC)c1`, in data set [2], the Activity was below 20%. In addition, in data set [1], the inhibition result is “inactive”.

Regarding `COc1cccc(/C=C/C(=O)N[C@@H](COC(=O)c2ccccc2)C(=O)NC2CCCCC2)c1`, the Activity in data set [2] is given as below 20%. Moreover, the inhibition in data set [1] was 36%.

As to `COc1cc(/C=C/C(=O)N[C@H](COC(=O)c2ccccc2)C(=O)NC2CCCCC2)cc(OC)c1`, the inhibition in data set [1] worked out at 22%.
